We go through eight compounds from ChEMBL document CHEMBL1131089, “Physical parameters and biological stability of yttrium(III) diethylenetriaminepentaacetic acid derivative conjugates” (J Med Chem, 1998).

The nature of data set [1]: Yttrium(III) stability constant of the compound. It is filed as physicochemical. An outline of the steps: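 Spectrophotometric competition at 25 °C, μ = 0.1 M. Y(III) (3.950 × 10⁻⁶ M) with Arsenazo III (2.00 × 10⁻⁵ M) at pH 3.90, titrated with ligand aliquots. Absorbance drop at 652 nm after each equilibration gave conditional constants, converted to log K. Y–AAIII ML and ML₂ constants and extinction coefficients first obtained by titrating dye with YCl₃.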

The species entered for the next data set is Mus musculus. The experiment in a line: Percent injected dose per gram at 168 hour for mice injected with 88Y-Ligand-B 72.3. The class given is functional, organism-based.
Data set [2] is described as follows: Fraction of 88Y (%) released from chelate after incubation in serum for 15 hours. It is filed as ADME. Put shortly: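 p-Nitrobenzyl DTPA derivatives converted to p-isothiocyanato form, conjugated to antibody B72.3, labeled with 88Y. Conjugates incubated in serum 15 h; released 88Y assessed by size-exclusion HPLC (TSK 3000SW, MES/Cl− buffer 0.02 M MES, 0.15 M NaCl, pH 6.5). 88Y-albumin eluted at 7.7 min, assigned against molecular weight standard. Injectate aliquots counted for HPLC recovery.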

For `O=C(O)CN(CC(=O)O)[C@@H](Cc1ccc([N+](=O)[O-])cc1)CN(CC(=O)O)[C@@H]1CCCC[C@H]1N(CC(=O)O)CC(=O)O`, the “Log K” value in data set [1] was found to be 24.4. The compound further yielded an ID/g femur in the data set listed under Mus musculus of 6.1%. Besides, the 88Y-serum in data set [2] was 18.5%.

`O=C(O)CN(CCN(CC(=O)O)[C@@H]1CCCC[C@H]1N(CC(=O)O)CC(=O)O)CC(=O)O`: the “Log K” value in data set [1] was found to be 24.2.

`O=C(O)CN(CCN(CC(=O)O)CC(Cc1ccc([N+](=O)[O-])cc1)N(CC(=O)O)CC(=O)O)CC(=O)O` (centres undefined): the “Log K” value in data set [1] turned out to be 21.5. For the same compound, the ID/g femur in the data set listed under Mus musculus amounted to 4.3%.

For `CC(CN(CC(=O)O)CC(=O)O)N(CC(=O)O)CC(Cc1ccc([N+](=O)[O-])cc1)N(CC(=O)O)CC(=O)O` (centres undefined), the “Log K” value in data set [1] was 22.5. The compound further came in with an ID/g femur in the data set filed under Mus musculus of 3%. Besides, in data set [2], the 88Y-serum is on record as 4.84%.

For the compound `CC(CN(CC(=O)O)CC(Cc1ccc([N+](=O)[O-])cc1)N(CC(=O)O)CC(=O)O)N(CC(=O)O)CC(=O)O` (centres undefined), in data set [1], the “Log K” value amounted to 22.5. This compound also came in with an ID/g femur in the data set filed under Mus musculus of 2.5%. In addition, the 88Y-serum in data set [2] is given as 6.27%.

Take `O=C(O)CN(CCN(CC(=O)O)C(Cc1ccc([N+](=O)[O-])cc1)CN(CC(=O)O)CC(=O)O)CC(=O)O` (centres undefined): the “Log K” value in data set [1] stood at 21.7. The compound also displayed an ID/g femur in the data set listed under Mus musculus of 5.2%. For the same compound, the 88Y-serum in data set [2] was 7%.

As to `O=C(O)CN(CC(=O)O)[C@H](Cc1ccc([N+](=O)[O-])cc1)CN(CC(=O)O)[C@@H]1CCCC[C@H]1N(CC(=O)O)CC(=O)O`, the “Log K” value in data set [1] was 24.7. The compound further yielded an ID/g femur in the data set listed under Mus musculus of 3.6%. The 88Y-serum in data set [2] came to 3.79%.

`O=C(O)CN(CCN(CC(=O)O)CC(=O)O)CCN(CC(=O)O)CC(=O)O` [PENTETIC ACID]: the “Log K” value in data set [1] is recorded as 22.4.
